The source of these data is ChEMBL document CHEMBL2177062, “Bile acid-based 1,2,4-trioxanes: synthesis and antimalarial assessment” (J Med Chem, 2012).

SMILES strings stand for the structures. Calls of active or inactive are those of the source. The calls are words filed in the database; no cut-off is given here.

The subject of series [1] is Plasmodium yoelii nigeriensis. Description: Antimalarial activity in multidrug-resistant Plasmodium yoelii nigeriensis infected Swiss mouse assessed as suppression of parasitaemia at 96 mg/kg, po two devided dose daily for 4 days. It is filed as functional. The procedure, abridged:
(§1)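 Swiss mice of either sex (20 2 g) inoculated ip with 1 × 10⁶ MDR P. yoelii nigeriensis parasites on day 0. Five mice per dose, given oral doses in groundnut oil from day 0 to 3, twice daily. Parasitaemia read from thin blood smears on day 4. Suppression = [(C − T)/C] × 100 versus untreated controls. 100% means no parasites seen in 50 oil-immersion fields.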

Series [2] has as its system Plasmodium yoelii nigeriensis. Description: Antimalarial activity in multidrug-resistant Plasmodium yoelii nigeriensis infected Swiss mouse assessed as suppression of parasitaemia at 24 mg/kg, po two devided dose daily for 4 days. It is filed as functional. The procedure, abridged: as §1
Series [3] in a line: Lipophilicity, log P of the compound. It is filed as physicochemical. Conditions: octanol/water. The procedure, abridged: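 log P calculated in silico, not measured experimentally.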
The subject of series [4] is Plasmodium yoelii nigeriensis. Kind of series: Antimalarial activity in multidrug-resistant Plasmodium yoelii nigeriensis infected Swiss mouse assessed as suppression of parasitaemia at 48 mg/kg, po two devided dose daily for 4 days. It is filed as functional. The method in brief: as §1
Series [5] relates to Plasmodium yoelii nigeriensis. Kind of series: Antimalarial activity in multidrug-resistant Plasmodium yoelii nigeriensis infected Swiss mouse assessed as disease cure at 24 mg/kg, po two devided dose daily for 4 days by 28 day survival assay. It is filed as functional. The procedure, abridged: (§2)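 Swiss mice of either sex (20 2 g) inoculated ip with 1 × 10⁶ MDR P. yoelii nigeriensis (chloroquine-, mefloquine-, halofantrine-resistant) parasites on day 0. Five mice per dose. Oral dosing in groundnut oil (0.1 mL per dose) from day 0 to 3, as two divided doses daily. Thin blood smears on day 4, then twice weekly to day 28. Mice without patent infection by day 28 scored cured; % protection = fraction of mice cured. β-arteether as positive control.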

The subject of series [6] is Plasmodium yoelii nigeriensis. Kind of series: Antimalarial activity in multidrug-resistant Plasmodium yoelii nigeriensis infected Swiss mouse assessed as disease cure at 96 mg/kg, po two devided dose daily for 4 days by 28 day survival assay. It is filed as functional. The procedure, abridged: as §2
Series [7] relates to Plasmodium yoelii nigeriensis. Description: Antimalarial activity in multidrug-resistant Plasmodium yoelii nigeriensis infected Swiss mouse assessed as disease cure at 48 mg/kg, po two devided dose daily for 4 days by 28 day survival assay. It is filed as functional, organism-based. Further details: dose 48 mg/kg. The method in brief:
as §2

Series [8] deals with Plasmodium yoelii nigeriensis. Description: Antimalarial activity in multidrug-resistant Plasmodium yoelii nigeriensis infected Swiss mouse assessed as suppression of parasitaemia at 12 mg/kg, po two devided dose daily for 4 days. It is filed as functional. The procedure, abridged:
as §1

The subject of series [9] is Plasmodium yoelii nigeriensis. Description: Antimalarial activity in multidrug-resistant Plasmodium yoelii nigeriensis infected Swiss mouse assessed as disease cure at 12 mg/kg, po two devided dose daily for 4 days by 28 day survival assay. It is filed as functional, organism-based. Further details: dose 12 mg/kg. The procedure, abridged:
as §2

As a reminder, the logP is the decadic logarithm of the partition coefficient of the neutral form, usually between octanol and water. Read a high logP as higher lipophilicity. For `C=C(c1ccc(Br)cc1)[C@@H]1CO[C@@]2(CC[C@@]3(C)[C@H](CC[C@@H]4[C@@H]3CC[C@]3(C)[C@@H](C(C)=O)CC[C@@H]43)C2)OO1` (relative stereo; form 1) [listing 1 of 2 here], the Activity in series [1] (96 mg/kg), in series [2] and in series [4] was 100% in each case. The compound further showed a lipophilicity (logP) in [3] of 8.03.
On to `C=C(c1ccc(F)cc1)[C@@H]1CO[C@@]2(CC[C@@]3(C)[C@H](CC[C@@H]4[C@@H]3CC[C@]3(C)[C@@H](C(C)=O)CC[C@@H]43)C2)OO1` (relative stereo; form 1) [listing 1 of 2 here], for which the Activity in series [4] (48 mg/kg) came to 88.03%.
Turning to `C=C(c1ccc(Br)cc1)[C@@H]1CO[C@@]2(CC[C@@]3(C)[C@H](CC[C@@H]4[C@@H]3CC[C@]3(C)[C@@H](C(C)=O)CC[C@@H]43)C2)OO1` (relative stereo; form 1) [listing 2 of 2 here], the outcome in series [5] and in [7] was inactive. The result in series [6] was Active.
On to `C=C(c1ccc(F)cc1)[C@@H]1CO[C@@]2(CC[C@@]3(C)[C@H](CC[C@@H]4[C@@H]3CC[C@]3(C)[C@@H](C(C)=O)CC[C@@H]43)C2)OO1` (relative stereo; form 1) [listing 2 of 2 here], for which, in series [7], the outcome was inactive.
Take `C=C(c1ccc(Cl)cc1)[C@@H]1CO[C@@]2(CC[C@@]3(C)[C@H](CC[C@@H]4[C@@H]3CC[C@]3(C)[C@@H]([C@H](C)CCC(=O)OC)CC[C@@H]43)C2)OO1` (relative stereo; form 2): in [1] (96 mg/kg), the Activity is 45.23%.
Consider `C=C(c1ccccc1)[C@@H]1CO[C@@]2(CC[C@@]3(C)[C@H](CC[C@@H]4[C@@H]3CC[C@]3(C)[C@@H](O)CC[C@@H]43)C2)OO1` (relative stereo; form 2) [listing 1 of 2 here], for which the Activity in [1] (96 mg/kg) is on record as 100%; in [2] it was 100%; in [8], 88.7%; in [4], 100%. Also, the logP in series [3] came to 6.44.
With `C=C(c1ccc(F)cc1)[C@@H]1CO[C@@]2(CC[C@@]3(C)[C@H](CC[C@@H]4[C@@H]3CC[C@]3(C)[C@@H](O)CC[C@@H]43)C2)OO1` (relative stereo; form 2) [listing 1 of 2 here], the Activity in series [1] is given as 100%; in series [2], 100%; in [8] it was 95.48%; in [4], 100%. This compound registered a log partition coefficient (logP) in series [3] of 6.66.
Regarding `C=C(c1ccc(Br)cc1)[C@@H]1CO[C@@]2(CC[C@@]3(C)[C@H](CC[C@@H]4[C@@H]3CC[C@]3(C)[C@@H](O)CC[C@@H]43)C2)OO1` (relative stereo; form 2) [listing 1 of 2 here], the Activity in series [1] (96 mg/kg) turned out to be 100%; in series [2] it was 100%; in series [8], 44.5%; in series [4] it was 100%. Besides, the lipophilicity (logP) in series [3] was 7.27.
For `C=C(c1ccccc1)[C@@H]1CO[C@@]2(CC[C@@]3(C)[C@H](CC[C@@H]4[C@@H]3CC[C@]3(C)[C@@H](C(C)=O)CC[C@@H]43)C2)OO1` (relative stereo; form 2) [listing 1 of 2 here], the Activity in series [5] is on record as 60%; in [1] (96 mg/kg), 100%; in [2], 100%; in [4], 100%. The compound further showed a logP in series [3] of 7.2.
On to `C=C(c1ccc(F)cc1)[C@@H]1CO[C@@]2(CC[C@@]3(C)[C@H](CC[C@@H]4[C@@H]3CC[C@]3(C)[C@@H](C(C)=O)CC[C@@H]43)C2)OO1` (relative stereo; form 2) [listing 1 of 2 here], for which the Activity is given as 60% in series [5], 100% in series [1], 100% in series [2] and 100% in [4] (48 mg/kg). The compound further displayed a logP in [3] of 7.36.
As to `C=C(c1ccc(Cl)cc1)[C@@H]1CO[C@@]2(CC[C@@]3(C)[C@H](CC[C@@H]4[C@@H]3CC[C@]3(C)[C@@H](C(C)=O)CC[C@@H]43)C2)OO1` (relative stereo; form 2) [listing 1 of 2 here], the Activity in series [5] is on record as 60%; in series [1] (96 mg/kg), 100%; in [2] it was 100%; in [4] it was 100%. Besides, in series [3], the logP amounted to 7.76.
Consider `C=C(c1ccc(F)cc1)[C@@H]1CO[C@@]2(CC[C@@]3(C)[C@H](CC[C@@H]4[C@@H]3CC[C@]3(C)[C@@H]([C@H](C)CCC(=O)OC)CC[C@@H]43)C2)OO1` (relative stereo; form 2), for which the Activity in [1] (96 mg/kg) came to 33.13%.
Regarding `C=C(c1ccccc1)[C@@H]1CO[C@@]2(CC[C@@]3(C)[C@H](CC[C@@H]4[C@@H]3CC[C@]3(C)[C@@H]([C@H](C)C(C)=O)CC[C@@H]43)C2)OO1` (relative stereo; form 2), the Activity was found to be 60% in series [6] and 100% in series [1] (96 mg/kg).
For `C=C(c1ccc(F)cc1)[C@@H]1CO[C@@]2(CC[C@@]3(C)[C@H](CC[C@@H]4[C@@H]3CC[C@]3(C)[C@@H]([C@H](C)C(C)=O)CC[C@@H]43)C2)OO1` (relative stereo; form 2), in that order: 60% and 100%.
On to `C=C(c1ccccc1)[C@@H]1CO[C@@]2(CC[C@@]3(C)[C@H](CC[C@@H]4[C@@H]3CC[C@]3(C)[C@@H]([C@H](C)CCC(=O)OC)CC[C@@H]43)C2)OO1` (relative stereo; form 2), for which, in [1] (96 mg/kg), the Activity came to 43.56%.
As for `C=C(c1ccc(Br)cc1)[C@@H]1CO[C@@]2(CC[C@@]3(C)[C@H](CC[C@@H]4[C@@H]3CC[C@]3(C)[C@@H](O)CC[C@@H]43)C2)OO1` (relative stereo; form 2) [listing 2 of 2 here], the outcome in [5], in [6] and in series [7] was Active. Further, the outcome in series [9] was inactive.
Regarding `C=C(c1ccc(Cl)cc1)[C@@H]1CO[C@@]2(CC[C@@]3(C)[C@H](CC[C@@H]4[C@@H]3CC[C@]3(C)[C@@H](C(C)=O)CC[C@@H]43)C2)OO1` (relative stereo; form 2) [listing 2 of 2 here], the outcome in [6] and in series [7] was Active.
`C=C(c1ccc(F)cc1)[C@@H]1CO[C@@]2(CC[C@@]3(C)[C@H](CC[C@@H]4[C@@H]3CC[C@]3(C)[C@@H](C(C)=O)CC[C@@H]43)C2)OO1` (relative stereo; form 2) [listing 2 of 2 here]: the outcome in series [6] and in series [7] was Active.
Regarding `C=C(c1ccc(F)cc1)[C@@H]1CO[C@@]2(CC[C@@]3(C)[C@H](CC[C@@H]4[C@@H]3CC[C@]3(C)[C@@H](O)CC[C@@H]43)C2)OO1` (relative stereo; form 2) [listing 2 of 2 here], the result in series [5], in series [6] and in series [7] was Active. Further, the result in series [9] was inactive.
As for `C=C(c1ccccc1)[C@@H]1CO[C@@]2(CC[C@@]3(C)[C@H](CC[C@@H]4[C@@H]3CC[C@]3(C)[C@@H](C(C)=O)CC[C@@H]43)C2)OO1` (relative stereo; form 2) [listing 2 of 2 here], the outcome in series [6] and in series [7] was Active.
In the case of `C=C(c1ccccc1)[C@@H]1CO[C@@]2(CC[C@@]3(C)[C@H](CC[C@@H]4[C@@H]3CC[C@]3(C)[C@@H](O)CC[C@@H]43)C2)OO1` (relative stereo; form 2) [listing 2 of 2 here], the outcome in series [5], in [6] and in series [7] was Active. The outcome in series [9] was inactive.
On to `CCO[C@H]1O[C@@H]2O[C@@]3(C)CC[C@H]4[C@H](C)CC[C@@H]([C@H]1C)[C@@]24OO3` [ARTEMOTIL], for which the figures for the Activity in [5], in series [2] and in [4] were 20%, 100% and 100%, respectively. Further, in [7], the outcome was Active.
